# Source: PubChem (The Scripps Research Institute Molecular Screening Center)
# The list is not random: actives were taken first. Their share in the collection is about 4.6%.
# OX1R antag-1: blocks the human orexin 1 receptor; inhibition, % at 6.6 µM; O43613; AID 485270; 330,000 compounds, 1.8% hits; OX1R-expressing cells, FRET antagonist read-out; in the data active = inhibition mostly above about 38%, no sharp cut-off; inactive = mostly below about 40%
# Target sequence (O43613 whole entry, looked up): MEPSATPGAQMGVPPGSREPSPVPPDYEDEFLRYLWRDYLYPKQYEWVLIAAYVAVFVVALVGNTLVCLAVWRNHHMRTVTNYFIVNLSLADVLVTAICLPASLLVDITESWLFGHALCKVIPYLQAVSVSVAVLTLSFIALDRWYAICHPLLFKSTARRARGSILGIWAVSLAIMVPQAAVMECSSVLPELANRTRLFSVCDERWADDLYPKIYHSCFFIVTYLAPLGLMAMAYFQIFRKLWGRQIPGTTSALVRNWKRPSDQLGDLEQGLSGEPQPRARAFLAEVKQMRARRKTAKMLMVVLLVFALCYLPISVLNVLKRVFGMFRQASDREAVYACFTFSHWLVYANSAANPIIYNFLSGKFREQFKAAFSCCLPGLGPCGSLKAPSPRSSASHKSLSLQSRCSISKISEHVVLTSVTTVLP
# TAAR1 agonist: agonists of human TAAR1 | Q96RJ0 | CHO RD-HGA16 TAAR1, Fluo-8 calcium fluorescence; vehicle wells 0%, saturating PEA agonist 100% | activation, % at 3 µM | 360,000 compounds, 0.99% hits | AID 624467;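 active = activation above the mean activation of all test compounds in the run plus 3 SD, cut at about 38% in these data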
#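 System: CHO-derived RD-HGA16 cells with stable Gα16 and human TAAR1. Times: 17-24 h plating, Fluo-8 75 min 37 °C, 30 min RT. Measured by: calcium-sensitive Fluo-8 signal, excitation 470-495, emission 515-575 nm. Read-out basis: % activation relative to PEA EC100 response. Control set: DMSO and PEA EC100. Repeats: no replicates (n 1).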
# GPR7 antagonist: human neuropeptides B/W receptor 1 antagonism. P48145. GPR7-expressing cells, fluorescence antagonist assay. inhibition, % at 4.4 µM. 290,000 compounds, 1.1% hits; in the data active = inhibition above about 16%, passing the limit was not always enough;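 also: cells stimulated with the agonist NPW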
# OX1R antag-2: blocks the human orexin 1 receptor. 330,000 compounds, 0.43% hits. CHO/OX1R cells, Fluo-8 calcium fluorescence, orexin A. O43613. inhibition, % at 5 µM;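 active = inhibition above its plate's threshold, mean inhibition of all tested compounds on the plate plus 3 SD, cut at about 37% in these data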
# TAAR1 antag: human TAAR1 antagonism. 360,000 compounds, 1.5% hits. CHO RD-HGA16 TAAR1, Fluo-8 calcium fluorescence, antagonist. inhibition, % at 3 µM;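 active = inhibition above a per-plate cutoff, the mean inhibition of test compounds on that plate plus 3 SD, cut at about 49% in these data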
#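 Test system – hTAAR1-expressing CHO RD-HGA16 cells, Gα16-coupled · Also added – β-PEA at EC80 concentration, post-compound challenge · Compound – 3 µM, single point · Incubation – dye loading 75 min at 37 °C, then 30 min room temperature · Measured by – Fluo-8 intracellular calcium dye fluorescence, real-time kinetic reads · Benchmarks – vehicle and agonist controls · Replicates – singlicate, one well per test compound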
# CHO parental Ca: counter-screen for OX1R antagonists: effect in parental CHO cells; parental CHO-K1, ATP-induced calcium, Fluo-8 fluorescence; inhibition, % at 5.6 µM; 330,000 compounds, 0.63% hits; AID 463079;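 active = inhibition above that plate's mean sample inhibition plus 3 SD, cut at about 26% in these data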
#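 Test system: untransfected parental CHO cell line; also added: ATP stimulus; dosing: 5.6 µM, single dose; signal: calcium-sensitive Fluo-8 fluorescence; measure: percent inhibition of ATP-evoked calcium rise, normalized to controls; benchmarks: low control ATP plus DMSO, high control DMSO only; replication: one well per compound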
# GPR7 antag conf: human GPR7 antagonism, confirmation assay | shares compounds with GPR7 antagonist | GPR7-expressing cells, calcium fluorescence antagonist mode | inhibition, % at 4.4 µM | 2,400 compounds, 52% hits | AID 1952; in the data active = inhibition above about 24%;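 also: stimulated with the GPR7 agonist NPW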
# MCHR1 antagonist: counter-screen for GPR7 antagonists: antagonists of human MCHR1; shares compounds with GPR7 antagonist; MCHR1-expressing cells, fluorescence antagonist assay; inhibition, % at 4.4 µM; 2,400 compounds, 62% hits; in the data active = inhibition above about 22%
# Hits are given with their value; – = inactive; · = no result shown.
SMILES,OX1R antag-1,TAAR1 agonist,GPR7 antagonist,OX1R antag-2,TAAR1 antag,CHO parental Ca,GPR7 antag conf,MCHR1 antagonist
COc1ccc(S(=O)(=O)N2CCN=C2SCc2cccc(F)c2)cc1,–,–,27,–,–,–,27,46
CCOc1ccc(CCNC(=O)c2ccc(F)c(S(=O)(=O)N3CCOCC3)c2)cc1OCC,–,–,–,–,–,–,·,·
O=C(COC(=O)c1ccc(Cl)nc1)Nc1ccc(N2CCCCC2)cc1,–,–,·,–,–,–,·,·
COc1ccc(C(C)(C)C)cc1NC(=O)c1[nH]c(C)c(C(C)=O)c1C,–,–,–,–,–,–,·,·
Cc1ccc(-c2nc3cc(N)ccc3o2)c(C)c1,–,–,–,–,–,–,·,·
CCCN(CCC)CCOc1cc(C)ccc1C(C)C,–,–,24,–,–,–,31,–
Cc1ccc(CNC(=O)C2CC(c3cccc([N+](=O)[O-])c3)=NO2)cc1 (configuration not stated),–,–,32,–,–,–,–,34
CN(C)CCNS(=O)(=O)c1ccc(N2CCN(c3ccc(F)cc3)CC2)c([N+](=O)[O-])c1,–,–,23.0,–,–,–,36.2,32.3
O=C1NC(=S)S/C1=C\c1coc2ccccc2c1=O,64.4,–,27.2,–,–,–,–,–
COc1ccc(C(C(=O)NC2CCCCC2)N(C(=O)c2ccco2)c2ccccc2OC)cc1 (configuration not stated),–,–,28.6,–,–,–,–,–
CC(=O)Nc1ccc2cc3ccc(NC(C)=O)cc3nc2c1,–,–,15,–,–,–,–,–
COc1ccc(C2CCCN2CC(O)COc2ccccc2C(C)C)cc1 (configuration not stated),–,–,24,–,–,–,33,41
COc1ccc(CN2C(=O)C(C)Nc3ncnc(N4CCN(c5ccccn5)CC4)c32)cc1 (configuration not stated),–,–,·,–,–,–,·,·
CC(=O)c1cccc(NC(=O)c2cc(-c3ccncc3)nc3ccccc23)c1,–,–,·,–,–,–,·,·
COc1ccc([N+](=O)[O-])cc1N(CC(O)CN(C)C)S(=O)(=O)c1ccc(C)cc1 (configuration not stated),–,–,–,–,–,–,·,·
CC(=O)n1nc(-c2ccccc2)cc1-c1ccccc1,–,–,·,–,–,–,·,·
O=C(COc1ccc2ccccc2c1)Nc1cccnc1Cl,–,–,–,–,–,–,·,·
COC(=O)C1=C(C)N(Cc2ccccc2)C(=NCc2ccc(OC)cc2)N[C@H]1c1cccc(F)c1,–,–,44,–,–,–,51,41
CCOc1ccc(S(=O)(=O)Nc2nc3ccccc3nc2-n2ccc(=NC(=O)c3ccccc3C)cc2)cc1,–,–,23,–,–,–,–,–
c1ccc(COc2ccc(Nc3ncnc4nc[nH]c34)cc2)cc1,–,–,33.8,–,56.0,–,–,22.5
CC(C)C(=O)N1CCN(c2ccc(NC(=O)c3ccco3)cc2Cl)CC1,–,–,–,–,–,–,·,·
O=S(=O)(c1ccc(OC(F)(F)F)cc1)N1CCC(O)(c2cccc(C(F)(F)F)c2)CC1,–,43,39,–,–,–,44,46
N#CC(C#N)=Cc1cnc(N2CCN(c3ccccc3)CC2)s1,–,–,40.7,–,–,–,–,42.2
Cn1cc(C(=O)c2cccc(Cl)c2)cc1/C=N\O,–,–,22,–,–,–,–,–
Cc1ccc(C2N(c3ccccc3)C(=S)N3CCCN23)cc1 (configuration not stated),–,–,24,–,–,–,–,–
SMILES,OX1R antag-1,TAAR1 agonist,GPR7 antagonist,OX1R antag-2,TAAR1 antag,CHO parental Ca,GPR7 antag conf,MCHR1 antagonist
Cc1ccc(SCC(=O)Nc2nnc(-c3ccco3)o2)cc1,–,–,·,–,–,–,·,·
O=C(/C=C/c1ccccc1)Nc1cccc(C(=O)NCc2ccccc2)c1,·,–,·,·,–,·,·,·
Cc1ccc(S(=O)(=O)N2CCN(C(=O)C(C)Cn3nc(C)c(C)c3C)CC2)cc1C (configuration not stated),–,–,–,–,–,–,·,·
COc1ccc(S(=O)(=O)NCC2CCC(C(=O)NCc3cccnc3)CC2)cc1 (configuration not stated),–,–,–,–,–,–,·,·
CC(=O)Nc1ccc(NC(=O)COC(=O)C2c3ccccc3Oc3ccccc32)cc1,·,–,23.3,·,–,·,–,–
COc1ccc(OC)c(S(=O)(=O)n2ccnc2C(C)C)c1,–,–,–,–,–,–,·,·
O=C(CCC(=O)N1CCCCCC1)Nc1ccc([N+](=O)[O-])cc1,–,–,34.2,–,–,–,–,–
CCOC(=O)c1ccc(N2CCCCC2)c(NS(=O)(=O)c2ccc(C)cc2)c1,–,–,25,–,–,–,–,62
CCN(C(=O)/C=C/c1cc(OC)c(OC)c(OC)c1)C1CCCCC1,–,–,–,–,–,–,·,·
CS(=O)(=O)N(Cc1ccc(Cl)cc1)c1ccc(C(=O)N2CCN(c3ccccc3)CC2)cc1,–,–,21.3,–,–,33.7,38.4,46.3
N#Cc1ccccc1-c1ccccc1C(=O)N1CCCCC1,–,–,–,–,–,–,·,·
Cc1ccc2c(c1)[C@@H]1CN(C)CC[C@@H]1N2S(=O)(=O)c1ccc([N+](=O)[O-])cc1,43.7,–,29.2,–,–,–,–,–
CCCNC(=O)c1ccc(CN2CCOCC2)cc1,–,–,–,–,–,–,·,·
COc1ccc(S(=O)(=O)N2CCCCCC2)cc1C(=O)N(C)CC(=O)Nc1cc(C)ccc1C,·,–,30,·,–,·,–,–
Cc1ccccc1NC(=O)Cc1nc(COC(=O)CSc2ccccc2)cs1,–,–,–,–,–,–,·,·
CC(C)(C)NC(=O)c1oc2ccccc2c1COc1ccccc1,–,–,26.4,–,–,–,–,34.6
CN(C)S(=O)(=O)c1cccc(C(=O)NCC2CCCCC2)c1,–,–,–,–,–,–,·,·
CCCCNC(=O)NS(=O)(=O)c1ccc(C(=O)OC(C)C)o1,–,–,–,–,–,–,·,·
Clc1ccc(CN2CCc3c([nH]c4ccccc34)C2)cc1Cl,–,–,53,–,–,–,73,33
CC(C)(C)c1ccc(-c2nc(NCc3cccnc3)c3ccccc3n2)cc1,–,–,23,–,–,–,41,30
